Assay results: ChEMBL document CHEMBL1926614, “Substituted thiazoles V. synthesis and antitumor activity of novel thiazolo[2,3-b]quinazoline and pyrido[4,3-d]thiazolo[3,2-a]pyrimidine analogues” (2012)
Activity calls are given as the source filed them. The rule behind the calls is not given here.

Experiments:
Type in all cases: functional
[1] = Cytotoxicity against human CNS cancer cells after 48 hrs by coulter counting; settings: Cancer cell lines
Summary of the method: (§1)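 NCI 60-cell-line panel covering nine tumour subpanels, tested over a 5-log dose range. Compounds were dissolved in DMSO and diluted in phosphate-buffered saline to a final DMSO below 1%. Wells held 6 × 10⁴ cells/ml and were run in duplicate. Controls contained PBS and DMSO at matching dilutions. Incubation was at 37 °C in humidified 5% CO₂. GI₅₀, TGI and LC₅₀ were reported.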

[2] = Cytotoxicity against human ovarian cancer cells after 48 hrs by coulter counting; settings: Cancer cell lines; summary of the method: as §1
[3] = Cytotoxicity against human prostate cancer cells after 48 hrs by coulter counting; settings: Cancer cell lines; summary of the method: as §1
[4] = Cytotoxicity against human breast cancer cells after 48 hrs by coulter counting; settings: Cancer cell lines; summary of the method: as §1
[5] = tested on: NSCLC; test: Cytotoxicity against human NSCLC cells after 48 hrs by coulter counting; summary of the method: as §1
[6] = tested on: HCT-15; test: Growth inhibition of human HCT15 cells at 10 uM after 48 hrs by coulter counting
Summary of the method: (§2)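 Single-dose primary screen across the full NCI 60-cell-line panel. Stocks were made in DMSO and diluted in PBS to a final DMSO below 1%. Cultures at 6 × 10⁴ cells/ml were run in duplicate wells alongside PBS/DMSO vehicle controls at 37 °C in humidified 5% CO₂. Data were expressed as percent growth of treated cells.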

[7] = tested on: UACC-62; test: Growth inhibition of human UACC62 cells at 10 uM after 48 hrs by coulter counting; settings: UACC-62, 48 h, read-out: GI
Summary of the method: (§3)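 Single-dose screen in the NCI 60 human tumor cell line panel (nine subpanels). Compounds dissolved in DMSO and diluted in phosphate buffered saline, keeping final DMSO below 1%. Added in duplicate wells to cells at 6 × 10⁴ cells/ml. Controls held PBS and DMSO at matching dilutions. Incubated at 37 °C, humidified, 5% CO₂. Reported as percent growth of treated cells.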

[8] = tested on: HL-60(TB); test: Growth inhibition of human HL-60(TB) cells at 10 uM after 48 hrs by coulter counting; settings: HL-60, 48 h, read-out: GI
Summary of the method: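 Test compound was dissolved in DMSO and diluted in phosphate-buffered saline to a final DMSO level below 1%. Dilutions were plated in duplicate with cell culture at 6 × 10⁴ cells/ml. Vehicle controls held PBS and DMSO at matching dilutions. Incubation was at 37 °C, humidified, under 5% CO₂. Data were reported as percent growth of treated cells.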

[9] = tested on: K562; test: Growth inhibition of human K562 cells at 10 uM after 48 hrs by coulter counting; summary of the method: as §2
[10] = tested on: MOLT-4; test: Growth inhibition of human MOLT4 cells at 10 uM after 48 hrs by coulter counting; settings: MOLT-4, 48 h, read-out: GI; summary of the method: as §2
[11] = tested on: RPMI-8226; test: Growth inhibition of human RPMI8226 cells at 10 uM after 48 hrs by coulter counting; summary of the method: as §2
[12] = tested on: HOP-62; test: Growth inhibition of human HOP62 cells at 10 uM after 48 hrs by coulter counting; summary of the method: as §2
[13] = tested on: NCI-H23; test: Growth inhibition of human NCI-H23 cells at 10 uM after 48 hrs by coulter counting; settings: NCI-H23, 48 h, read-out: GI; summary of the method: as §2
[14] = tested on: NCI-H460; test: Growth inhibition of human NCI-H460 cells at 10 uM after 48 hrs by coulter counting; summary of the method: as §2
[15] = tested on: NCI-H522; test: Growth inhibition of human NCI-H522 cells at 10 uM after 48 hrs by coulter counting; settings: NCI-H522, 48 h, read-out: GI; summary of the method: as §2
[16] = tested on: HCT-116; test: Growth inhibition of human HCT116 cells at 10 uM after 48 hrs by coulter counting; summary of the method: as §2
[17] = tested on: KM12; test: Growth inhibition of human KM12 cells at 10 uM after 48 hrs by coulter counting; summary of the method: as §2
[18] = tested on: SF-268; test: Growth inhibition of human SF268 cells at 10 uM after 48 hrs by coulter counting; settings: SF-268, 48 h, read-out: GI; summary of the method: as §2
[19] = tested on: SF-295; test: Growth inhibition of human SF295 cells at 10 uM after 48 hrs by coulter counting; settings: SF-295, 48 h, read-out: GI; summary of the method: as §2
[20] = tested on: SNB-19; test: Growth inhibition of human SNB19 cells at 10 uM after 48 hrs by coulter counting; settings: SNB-19, 48 h, read-out: GI; summary of the method: as §2
[21] = tested on: SNB-75; test: Growth inhibition of human SNB75 cells at 10 uM after 48 hrs by coulter counting; settings: SNB-75, 48 h, read-out: GI; summary of the method: as §2
[22] = tested on: U-251; test: Growth inhibition of human U251 cells at 10 uM after 48 hrs by coulter counting; summary of the method: as §3
[23] = tested on: M14; test: Growth inhibition of human M14 cells at 10 uM after 48 hrs by coulter counting; settings: M14, 48 h, read-out: GI; summary of the method: as §2
[24] = tested on: SK-MEL-5; test: Growth inhibition of human SK-MEL-5 cells at 10 uM after 48 hrs by coulter counting; settings: SK-MEL-5, 48 h, read-out: GI; summary of the method: as §2
[25] = tested on: NCI/ADR-RES; test: Growth inhibition of human NCI/ADR-RES cells at 10 uM after 48 hrs by coulter counting; settings: read-out: GI; summary of the method: as §2
[26] = tested on: A498; test: Growth inhibition of human A498 cells at 10 uM after 48 hrs by coulter counting; settings: A498, 48 h, read-out: GI; summary of the method: as §2
[27] = tested on: CAKI-1; test: Growth inhibition of human Caki1 cells at 10 uM after 48 hrs by coulter counting; settings: CAKI-1, 48 h, read-out: GI; summary of the method: as §2
[28] = tested on: UO-31; test: Growth inhibition of human UO31 cells at 10 uM after 48 hrs by coulter counting; summary of the method: as §3
[29] = tested on: MCF7; test: Growth inhibition of human MCF7 cells at 10 uM after 48 hrs by coulter counting; settings: MCF7, 48 h, read-out: GI; summary of the method: as §2
[30] = tested on: BT-549; test: Growth inhibition of human BT549 cells at 10 uM after 48 hrs by coulter counting; settings: BT-549, 48 h, read-out: GI; summary of the method: as §2
[31] = tested on: T47D; test: Growth inhibition of human T47D cells at 10 uM after 48 hrs by coulter counting; settings: read-out: GI; summary of the method: as §3
[32] = tested on: OVCAR-3; test: Growth inhibition of human OVCAR3 cells at 10 uM after 48 hrs by coulter counting; summary of the method: as §2
[33] = tested on: 786-0; test: Growth inhibition of human 786-0 cells at 10 uM after 48 hrs by coulter counting; settings: 786-0, 48 h, read-out: GI; summary of the method: as §2
[34] = tested on: SN12C; test: Growth inhibition of human SN12C cells at 10 uM after 48 hrs by coulter counting; settings: read-out: GI; summary of the method: as §2
[35] = Cytotoxicity against human leukemia cells after 48 hrs by coulter counting; settings: Leukemia cell; summary of the method: as §1
[36] = Cytotoxicity against human colon cancer cells after 48 hrs by coulter counting; settings: Cancer cell lines; summary of the method: as §1
[37] = read-out: LC50 (the source's name)

With CCN1CC2=C(N=C3SC=CN3C2c2ccc(OC)cc2)/C(=C/c2ccc(OC)cc2)C1 (stereo not given) the GI50 [1] was 4.7 µM, the LC50 [1] was 68.2 µM and the TGI [1] was 9.4 µM. For the same compound, the GI50 [2] was 2.8 µM, the TGI [2] was 22.5 µM and the CC50 [2, 37] was 74.7 µM. For the same compound, the GI50 [3] was 2.8 µM, the LC50 (concentration killing 50% of cells) [3] was 68.1 µM and the TGI [3] was 43.9 µM. The GI50 [4] was 2.5 µM, the TGI [4] was 8 µM and the CC50 [4, 37] was 73.4 µM. The GI50 [5] was 2.5 µM, the TGI [5] was 18.3 µM and the CC50 [5, 37] was 64.9 µM. The “growth inhibition (GI)” value [6] was “Active”, the inhibition of growth at 10 µM [7] was 49.3% and the inhibition of growth at 10 µM [8] was 84%. For the same compound, the “growth inhibition (GI)” value [9] was “Active”, the inhibition of growth at 10 µM [10] was 90.4% and the “growth inhibition (GI)” value [11] was “Active”. For the same compound, the “growth inhibition (GI)” value [12] was “Active”, the inhibition of growth at 10 µM [13] was 54.8% and the “growth inhibition (GI)” value [14] was “Active”. The inhibition of growth at 10 µM [15] was 52.3%, the “growth inhibition (GI)” value [16] was “Active” and the “growth inhibition (GI)” value [17] was “Active”. For the same compound, the inhibition of growth at 10 µM [18] was 85.5%, the inhibition of growth at 10 µM [19] was 71.8% and the inhibition of growth at 10 µM [20] was 68.3%. The inhibition of growth at 10 µM [21] was 22.3%, the “growth inhibition (GI)” value [22] was “Active” and the inhibition of growth at 10 µM [23] was 97.5%. The inhibition of growth at 10 µM [24] was 74.4%, the inhibition of growth at 10 µM [25] was 76.9% and the inhibition of growth at 10 µM [26] was 11.1%. For the same compound, the inhibition of growth at 10 µM [27] was 78.3%, the “growth inhibition (GI)” value [28] was “Active” and the inhibition of growth at 10 µM [29] was 74.3%. For the same compound, the inhibition of growth at 10 µM [30] was 55.2%, the inhibition of growth at 10 µM [31] was 24.4% and the “growth inhibition (GI)” value [32] was “Active”. For the same compound, the inhibition of growth at 10 µM [33] was 53.2%, the inhibition of growth at 10 µM [34] was 96.9% and the GI50 [35] was 2.7 µM. The TGI [35] was 81.6 µM, the CC50 [35, 37] was over 100 µM and the GI50 [36] was 1.7 µM. It also gave an LC50 (concentration giving 50% net cell kill) [36] of 6.7 µM and a TGI [36] of 3.4 µM.
